DNMT1_block: blocks human DNA methyltransferase DNMT1; AID 588458; P26358; hit rate 0.83% among 360,000; inhibition (reported as % activation of signal), % at 10 µM; DNMT1 molecular beacon, Hinp1I cleavage, fluorescence; in the data active means inhibition above about 50%
SUMO1_PPI_mod: modulators of human SUMO1-mediated protein-protein interactions; SUMO1 binding to a labelled peptide, TR-FRET, 1 h; AID 602429; P63165; inhibition, % at 20 µM; hit rate 0.33% among 360,000; in the data active means inhibition above about 37%
LMPTP_block: LMPTP (human) inhibition; recombinant LMPTP-A, OMFP fluorogenic substrate, fluorescence intensity; P24666; AID 651560; inhibition, % at 20 µM; hit rate 0.22% among 360,000;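 active means compounds that cut the enzyme signal by at least half of the control window in the single-dose screen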;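 further: plate controls were DMSO wells with enzyme plus substrate for no effect and substrate without enzyme for full effect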
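material = LMPTP-A | quantity = 0.625 nM enzyme | reagent = OMFP substrate, 400 µM final | buffer or medium = Bis-Tris pH 6.0, DTT, detergent | detection = endpoint fluorescence intensity from OMFP dephosphorylation | dosing = single 20 µM dose | read-out basis = % inhibition relative to no-enzyme and uninhibited control wells | control set = no-enzyme and uninhibited controls | timing = 50 min at room temperature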
STEP_block: STEP (human) phosphatase inhibition | recombinant STEP, OMFP fluorogenic substrate, fluorescence | inhibition, % at 20 µM | hit rate 0.25% among 360,000 | AID 588621;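 active means inhibition at 20 µM, scaled per plate between control wells, above about 37%, limit read from the data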;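 further: 0% = DMSO with enzyme and substrate and 100% = substrate only without enzyme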
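Assay system: isolated STEP enzyme / Timing: 20 min at room temperature, dark / Doses: 20 µM, 1% DMSO / Technique: fluorescence intensity, excitation 480 nm, emission 540 nm / Reagent: fluorogenic phosphatase substrate OMFP at 25 µM final / Measure: percent inhibition scaled to no-enzyme and uninhibited-enzyme controls, plate-pattern corrected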
Scp-1_inhibitor: Scp-1 (human) phosphatase inhibition. inhibition, % at 20 µM. hit rate 0.88% among 340,000. Q9GZU7. Recombinant Scp1, phosphopeptide, malachite green phosphate absorbance. AID 493091;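 active means inhibition above about 50% at 20 µM, limit read from the data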;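 further: plate controls were DMSO wells with enzyme for no effect and wells lacking enzyme for full effect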
Target sequence (Q9GZU7 76-261 limits assumed): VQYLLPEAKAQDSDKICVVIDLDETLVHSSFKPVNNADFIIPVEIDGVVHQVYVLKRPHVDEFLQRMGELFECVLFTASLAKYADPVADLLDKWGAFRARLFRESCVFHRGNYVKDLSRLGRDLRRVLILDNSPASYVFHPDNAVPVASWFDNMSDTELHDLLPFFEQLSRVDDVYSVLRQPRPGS
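Times: enzyme reaction 45 min at room temperature, colour 5 min, stabilisation 30 min. Material: SCP-1 catalytic fragment, aa 76-261. Medium: Acidic Tris acetate buffer with magnesium and detergent. Signal: colorimetric free-phosphate detection, absorbance 630 nm. Read-out basis: % inhibition of SCP-1 phosphate liberation. Reagent: Phosphorylated 17-residue peptide substrate.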
STEP_inh_conf: STEP (human) phosphatase inhibition, single concentration confirmation; shares compounds with STEP_block; recombinant STEP, OMFP fluorogenic substrate, fluorescence; inhibition, % at 20 µM; hit rate 32% among 520; AID 623866; call rule not given here;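 further: 0% = enzyme with substrate plus DMSO and 100% = substrate without enzyme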
* hit, by the source's call; x = no result shown. In the library only some 1.7% were active in any assay of this set; here they are far more common.

SMILES DNMT1_block SUMO1_PPI_mod LMPTP_block STEP_block Scp-1_inhibitor STEP_inh_conf
Cc1ccc(S(=O)(=O)NCC(=O)N2CCN(c3ccc(F)cc3)CC2)cc1 1 -2 -2 40* -4 -3
Cc1cccc2c(C(=O)N3CCN(c4ccccn4)CC3)cc(-c3cccc(Br)c3)nc12 -10 -4 6 69* -1 19
COC(=O)c1ccc(Cn2c(C)c(C(=O)NCc3cccc([N+](=O)[O-])c3)sc2=O)o1 -2 -20 0 -2 x x
CCOc1ccccc1N(CC(=O)NC1CCCC1)S(=O)(=O)c1ccc(C)cc1 0 6 -1 2 5 x
CC(C)OCCCNC(=S)Nc1ccc(S(N)(=O)=O)cc1 2 2 -2 83* -1 36*
S=C(c1ccc(Br)cc1)N1CCN(Cc2ccccc2)CC1 5 5 2 90* -11 38*
Cc1c(Cl)cccc1NC(=S)Nc1ccc(S(=O)(=O)Nc2ncccn2)cc1 1 2 -3 -1 -5 x
CN1CCN(Cc2nc3ccccc3c(=O)n2Cc2nc(-c3cccc([N+](=O)[O-])c3)cs2)CC1 -17 -19 5 43* -3 13
